Experimental data gathered from unrelated publications.
Protocols differ between the studies behind these lines.
Target: Tyrosine-protein kinase ZAP-70 (ZAP70, Homo sapiens, UniProt P43403)
Residues used in one study (P43403 1-619): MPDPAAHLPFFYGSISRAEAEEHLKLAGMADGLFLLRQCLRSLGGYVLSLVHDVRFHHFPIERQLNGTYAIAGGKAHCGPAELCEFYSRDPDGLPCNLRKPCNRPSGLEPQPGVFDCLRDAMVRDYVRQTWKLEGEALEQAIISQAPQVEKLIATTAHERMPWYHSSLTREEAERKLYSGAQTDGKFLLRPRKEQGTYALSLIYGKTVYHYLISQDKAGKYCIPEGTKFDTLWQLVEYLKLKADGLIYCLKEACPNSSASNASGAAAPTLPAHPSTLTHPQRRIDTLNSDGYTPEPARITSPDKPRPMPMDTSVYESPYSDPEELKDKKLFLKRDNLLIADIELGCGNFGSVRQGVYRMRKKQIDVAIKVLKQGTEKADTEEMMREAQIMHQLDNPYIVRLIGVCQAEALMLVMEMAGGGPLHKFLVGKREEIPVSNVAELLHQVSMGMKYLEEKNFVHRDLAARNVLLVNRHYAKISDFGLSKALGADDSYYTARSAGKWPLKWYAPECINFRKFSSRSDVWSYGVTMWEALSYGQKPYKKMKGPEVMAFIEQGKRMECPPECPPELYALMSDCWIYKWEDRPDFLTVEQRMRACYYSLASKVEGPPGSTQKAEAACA

N#Cc1ccc(NC(=O)Nc2ccccc2)cc1 — remaining binding (cell-free assay, competition with immobilised ligand; 25 µM): 91%
C#Cc1cnc(Nc2ccnc(CO)c2)nc1Nc1ccccc1S(C)(=O)=NC#N (stereo not drawn) — remaining signal (cell-free assay; 1 µM): 100%
CN1CCN(C(=O)c2ccc(NC(=O)Nc3ccc(N(C)c4ccnc(Nc5ccc(CS(C)(=O)=O)cc5)n4)cc3)cc2)CC1 — remaining binding (binding; 1 µM): 65%
COc1ccc2oc(-c3ccc4nc(N)oc4c3)c/c(=N\c3ccccc3NC(=O)CCN)c2c1 — remaining binding (binding; 1 µM): 88%
CCCCC(=O)Nc1ccc(-c2ccc3ncn(CCC)c(=O)c3c2)cn1 — remaining binding (binding, competition with immobilised ligand; 0.5 µM): 98%
C=CC(=O)N1CCC([C@@H]2CCNc3c(C(N)=O)c(-c4ccc(Oc5ccccc5)cc4)nn32)CC1 — inhibition (enzyme activity, inhibitor; 1 µM): 2%
Cc1ccc(NC(=O)c2ccnc(C(F)(F)F)c2)cc1-c1cc(OCCO)nc(N2CCOCC2)c1 — remaining binding (binding; 1 µM): 100%
CC#CC(=O)N1CCC[C@H]1c1nc(-c2ccc(C(=O)Nc3ccccn3)cc2)c2c(N)nccn12 — inhibition (enzyme activity, inhibitor; 1 µM): 8%
CC(C)S(=O)(=O)c1ccc2nccc(Nc3ccc4sc(C5CCCC5)nc4c3)c2c1 — activity vs control (enzyme activity, inhibitor; 1 µM): 100%
